TRPC4 PAM – allosterically enhances the mouse TRPC4 cation channel; actives 0.42% (n = 310,000); HEK293 TRPC4beta/mu-opioid, DAMGO EC20, Fluo-4 Ca2+ flux; active compounds read high; B-score at 10 µM;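 active = B-score of calcium response area above 5 SD of library B-scores, with initial fluorescence ratio within 5 SD of library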;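 note: B-score of integrated fluorescence ratio over time as area under calcium response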
TRPC6 inh – blocks the mouse TRPC6 cation channel. Q61143. actives 1.1% (n = 310,000). HEK293-TRPC6, membrane potential dye, ACh-evoked depolarization; active compounds read low. B-score at 10 µM;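 active = B-score under library mean minus 3 SD, initial fluorescence not abnormally high, positive integrated signal ratio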;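 note: B-score derived from integrated fluorescence ratio over the kinetic read; more negative B-score means stronger inhibition of depolarization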
TRPC4 agonist – opens the mouse TRPC4 cation channel. Q9QUQ5. HEK293 TRPC4beta/mu-opioid, Fluo4 calcium fluorescence; active compounds read high. B-score at 10 µM. actives 0.49% (n = 310,000);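 active = B-score above 5 SD of library B-scores, and initial fluorescence ratio not above library mean plus 5 SD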;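 note: positive B-score marks a calcium rise read as TRPC4 activation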
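Assay system: HEK293 cells stably co-expressing mouse TRPC4beta and mu-opioid receptor / Timing: Fluo4 dye loading 45 min at room temperature, 110 s recording / Signal: Fluo4 calcium-sensitive dye fluorescence, kinetic, 1 Hz baseline / Read-out: integrated baseline-normalised fluorescence ratio, converted to per-well B score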
TRPC6 activator – activators of mouse TRPC6 channel. HEK293-TRPC6 membrane potential dye fluorescence; active compounds read high. Q61143. actives 0.13% (n = 310,000). AID 2550. B-score at 10 µM;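 active = B-score of the integrated fluorescence ratio above library mean plus 3 SD, and starting fluorescence ratio within library mean plus 5 SD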;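 note: higher score means more depolarization so channel activation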
TRPC4 block – TRPC4 (mouse) channel inhibition; actives 0.39% (n = 300,000); AID 2247; Q9QUQ5; B-score at 10 µM; HEK293 TRPC4beta/mu-opioid, DAMGO-evoked Fluo4 calcium flux; active compounds read low;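 active = B-score over 3 SD under the library average, no early fluorescence shift, positive overall ratio signal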
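Assay system: HEK293 cells with stable TRPC4beta plus mu-opioid receptor expression. Dosing: single dose. Measured by: Fluo4 Ca2+ flux fluorescence. Also added: DAMGO in two steps, submaximal then maximal. Read-out: B score from integrated Fluo4 fluorescence ratio.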
Kir21 inh – Kir2.1 (mouse) channel inhibition. P35561. HEK293-Kir2.1, FluxOR thallium flux fluorescence; active compounds read low. B-score at 10 µM. actives 0.85% (n = 310,000). AID 1672;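 active = fluorescence ratio B-score at or below minus 3 SD of library scores, with starting-brightness B-score within 2 SD, cut at about -4.2 in these data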;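 note: channel flux triggered by added potassium and thallium sulfate stimulus; B-score of peak minus minimum fluorescence over baseline after thallium stimulus; more negative B-score means stronger Kir2.1 block with less thallium influx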
Target sequence (P35561 whole entry, looked up): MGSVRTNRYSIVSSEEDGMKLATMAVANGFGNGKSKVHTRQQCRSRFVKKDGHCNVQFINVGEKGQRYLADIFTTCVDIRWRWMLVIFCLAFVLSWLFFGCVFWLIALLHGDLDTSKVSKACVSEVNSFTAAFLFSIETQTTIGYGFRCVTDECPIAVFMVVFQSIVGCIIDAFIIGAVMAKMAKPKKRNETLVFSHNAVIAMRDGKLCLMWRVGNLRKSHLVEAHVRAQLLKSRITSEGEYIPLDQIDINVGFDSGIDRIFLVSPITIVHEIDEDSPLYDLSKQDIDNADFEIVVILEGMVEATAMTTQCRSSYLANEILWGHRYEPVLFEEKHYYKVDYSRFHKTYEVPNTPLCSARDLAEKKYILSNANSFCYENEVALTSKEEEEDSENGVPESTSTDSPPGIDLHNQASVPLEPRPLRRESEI
TRPC4 sel inh 2 – mouse TRPC4 off-target activity of TRPC6 inhibitors, second screen; inhibition, % at 10 µM; actives 42% (n = 920); HEK293 TRPC4/MOR, membrane potential dye fluorescence; channel activated by saturating DAMGO dose; shares compounds with TRPC6 inh; AID 2776;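 active = compounds whose fluorescence signal differed from control wells by over 3 SD, either direction, in both duplicate plates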
TRPC4 spec – selectivity of TRPC6 inhibitors: effect on mouse TRPC4. activity change, negative = inhibition, % at 10 µM. HEK293 TRPC4/mu-opioid, membrane potential fluorescence. shares compounds with TRPC6 inh. actives 61% (n = 920);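 active = rise or fall in signal beyond 3 SD of buffer-only wells in both replicate plates, either sign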;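 note: integrated kinetic ratio of fluorescence range over baseline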
HEK293 MPD ctr 2-1 – second check of TRPC6 inhibitor effects in parental HEK293 cells. signal change vs control, % at 10 µM. shares compounds with TRPC6 inh. actives 31% (n = 920). parental HEK293 membrane potential dye fluorescence; maximal acetylcholine challenge after compound addition. AID 2779;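 active = membrane potential signal moving either way by over 3 SD of the maximum-effect control, in both duplicate plates, meaning non-specific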
HEK293 MPD ctr-1 – parental HEK293 nonspecific activity of TRPC6 inhibitors | shares compounds with TRPC6 inh | parental HEK293 membrane potential dye fluorescence | actives 60% (n = 920) | membrane potential signal change, % at 10 µM;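 active = membrane potential signal shifting up or down by more than 3 SD of buffer-only wells, on both duplicate plates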
HEK293 MPD ctr-2 – counter-screen for TRPC6 modulators: effect in parental HEK293 cells | AID 488924 | shares compounds with TRPC6 inh | membrane potential signal change, % at 10 µM | membrane potential dye fluorescence | actives 51% (n = 2,400);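 active = membrane potential signal moves up or down beyond 5 SD from buffer-only wells, on both duplicate plates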
HEK293 MPD ctr 2-2 – second counter-screen for TRPC6 modulators: effect in parental HEK293 cells; shares compounds with TRPC6 inh; actives 14% (n = 2,400); inhibition, % at 10 µM; membrane potential dye fluorescence; after compound, maximal acetylcholine stimulation;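 active = membrane potential signal drops by more than 5 SD from the mean control signal, in both duplicate plates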;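 note: plate controls were acetylcholine ECmax control wells for no effect and buffer only wells for full effect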
TRPC4/MOR mod – selectivity of TRPC6 modulators against mouse TRPC4; AID 488927; shares compounds with TRPC6 inh; actives 69% (n = 2,400); HEK293 TRPC4/mu-opioid, membrane potential fluorescence; percent change from control (negative = decrease, positive = increase), % at 10 µM;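 active = membrane potential signal moved up or down beyond 5 SD of buffer control wells, in both duplicate plates, actives on both sides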;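 note: plate controls were assay buffer wells for no effect and DAMGO maximal-effect wells for full effect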
TRPC4/MOR inh 2 – second selectivity test of TRPC6 modulators against mouse TRPC4 | inhibition, % at 10 µM | actives 55% (n = 2,400) | shares compounds with TRPC6 inh | HEK293 TRPC4/mu-opioid, membrane potential dye fluorescence; stimulated with maximal-effect DAMGO;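 active = drop in membrane potential signal beyond 5 SD of the control wells in both duplicate plates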;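 note: TRPC4 counter screen for TRPC6 hits run under conditions tuned for TRPC6 not TRPC4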
TRPC6 inh conf – confirmation of mouse TRPC6 inhibitors; actives 43% (n = 3,300); shares compounds with TRPC6 inh; inhibition, % at 10 µM; HEK293-TRPC6, membrane potential dye, ACh-evoked depolarization;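 active = fluorescence ratio falls more than 5 SD below the full-stimulation control mean, in both duplicate runs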;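 note: integrated fluorescence ratio of peak minus minimum over baseline after agonist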
TRPC6 act conf – mouse TRPC6 activator confirmation; shares compounds with TRPC6 inh; HEK293-TRPC6 membrane potential dye fluorescence, FDSS; activation, % at 10 µM; actives 11% (n = 2,800);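 active = ratio signal rise beyond 5 SD above unstimulated control wells' mean, seen in both duplicate runs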;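 note: plate controls were buffer EC0 wells for no effect and acetylcholine ECmax response for full effect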
* marks the source's active call; other numbers are inactive results. Only some compounds are listed: those with a hit (about 2.9% of all), similar ones and a draw of the others.

CCOC(=O)c1[nH]c2ccccc2c1CCCN1C(=O)c2ccccc2C1=O was read as TRPC4 PAM inactive, TRPC6 inh -6.9*, TRPC4 agonist inactive, TRPC6 activator inactive, TRPC4 block inactive, Kir21 inh 0.48, TRPC4 sel inh 2 inactive, TRPC4 spec inactive, HEK293 MPD ctr 2-1 inactive, HEK293 MPD ctr-1 inactive, TRPC6 inh conf inactive and TRPC6 act conf inactive.
For CC(C)NC(=O)CSc1nnc(-c2ccc3ncccc3c2)n1C the results were TRPC4 PAM inactive, TRPC6 inh inactive, TRPC4 agonist inactive, TRPC6 activator inactive, TRPC4 block inactive and Kir21 inh -0.56.
O=[N+]([O-])c1ccc(O)c2ncccc12 was read as TRPC4 PAM inactive, TRPC6 inh inactive, TRPC4 agonist inactive, TRPC6 activator inactive, TRPC4 block inactive and Kir21 inh -0.09.
For CCN1CCCC1CNC(=O)c1ccc(Sc2ccc(F)cc2)c([N+](=O)[O-])c1 (stereo unspecified) the results were TRPC4 PAM inactive, TRPC6 inh -8.2*, TRPC4 agonist inactive, TRPC6 activator inactive, TRPC4 block inactive, Kir21 inh -1.8, HEK293 MPD ctr-2 inactive, HEK293 MPD ctr 2-2 inactive, TRPC4/MOR mod inactive, TRPC4/MOR inh 2 56%*, TRPC6 inh conf 52%* and TRPC6 act conf inactive.
Screening Cc1ccc(S(=O)(=O)Oc2ccc(/C=C(/NC(=O)c3ccccc3)C(=O)NC(C)C(=O)O)cc2)cc1 (stereo unspecified) returned TRPC4 PAM inactive, TRPC6 inh inactive, TRPC4 agonist inactive, TRPC6 activator inactive, TRPC4 block inactive and Kir21 inh 1.4.
For NS(=O)(=O)c1ccc(NC(=O)CSc2cn[nH]n2)cc1 the results were TRPC4 PAM inactive, TRPC6 inh inactive, TRPC4 agonist inactive, TRPC6 activator inactive, TRPC4 block inactive and Kir21 inh -0.79.
Screening CN(C)CCOC(c1ccccc1)c1ccccc1 returned TRPC4 PAM inactive, TRPC6 inh inactive, TRPC4 agonist inactive, TRPC6 activator inactive, TRPC4 block inactive and Kir21 inh -1.3.
Cc1ccc(NC(=O)c2ccc3ncsc3c2)cc1S(=O)(=O)N(C)C was read as TRPC4 PAM inactive, TRPC6 inh inactive, TRPC4 agonist inactive, TRPC6 activator inactive, TRPC4 block inactive and Kir21 inh -0.87.
Screening CN(C)CCOC(c1ccccc1)c1ccccc1 (tested in a mixture with another compound) returned TRPC4 PAM inactive, TRPC6 inh -5.2*, TRPC4 agonist inactive, TRPC6 activator inactive, TRPC4 block inactive, Kir21 inh 0.1, HEK293 MPD ctr-2 154%*, HEK293 MPD ctr 2-2 inactive, TRPC4/MOR mod 26%*, TRPC4/MOR inh 2 34%* and TRPC6 inh conf 51%*.
`CCn1c(N2CCN(S(=O)(=O)c3ccc(F)cc3)CC2)nc2ccccc21` gave TRPC4 PAM inactive, TRPC6 inh inactive, TRPC4 agonist inactive, TRPC6 activator inactive, TRPC4 block inactive and Kir21 inh -0.03.
Screening CN(C)CCCNc1c2ccccc2nc2ccccc12 returned TRPC4 PAM inactive, TRPC6 inh -11*, TRPC4 agonist inactive, TRPC6 activator inactive, TRPC4 block -6*, Kir21 inh -0.46, HEK293 MPD ctr-2 -268%*, HEK293 MPD ctr 2-2 177%*, TRPC4/MOR mod -44%*, TRPC4/MOR inh 2 78%*, TRPC6 inh conf 88%* and TRPC6 act conf inactive.
For COc1cccc(CNCc2ccc(OC)c3ccccc23)c1OC the results were TRPC4 PAM inactive, TRPC6 inh inactive, TRPC4 agonist inactive, TRPC6 activator inactive, TRPC4 block inactive and Kir21 inh -1.1.
Screening COC(=O)c1ccc(NC2(C#N)C(=O)Nc3ccccc32)cc1 (stereo unspecified) returned TRPC4 PAM inactive, TRPC6 inh -8.5*, TRPC4 agonist inactive, TRPC6 activator inactive, TRPC4 block inactive, Kir21 inh -1.1, TRPC4 sel inh 2 inactive, TRPC4 spec inactive, HEK293 MPD ctr 2-1 inactive, HEK293 MPD ctr-1 inactive and TRPC6 inh conf 88%*.
`CC(C)(C)c1ccc(CN2C(=O)CSC2=O)cc1` gave TRPC4 PAM inactive, TRPC6 inh -5.2*, TRPC4 agonist inactive, TRPC6 activator inactive, TRPC4 block inactive, Kir21 inh 0.49, HEK293 MPD ctr-2 inactive, HEK293 MPD ctr 2-2 inactive, TRPC4/MOR mod inactive, TRPC4/MOR inh 2 inactive, TRPC6 inh conf inactive and TRPC6 act conf inactive.

From PubChem BioAssay
